This is an account of results in ChEMBL document CHEMBL1126582, “Symmetry-based inhibitors of HIV protease. Structure-activity studies of acylated 2,4-diamino-1,5-diphenyl-3-hydroxypentane and 2,5-diamino-1,6-diphenylhexane-3,4-diol” (J Med Chem, 1993).

A short description of data set [1]: Estimated solubility (buffer pH 7.4). The class given is ADME. The conditions noted are these: read-out: S. The essentials:
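Solubility was estimated in pH 7.4 phosphate buffer.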

Data set [2] deals with MT4. The data set can be described thus: In vitro for cytotoxicity in MT-4 lymphocytes in the absence of HIV infection. The following applies: Homo sapiens. In kind it is functional. In outline:
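Uninfected MT-4 lymphocytes were cultured with compound. CC50 is the concentration at which 50% of cells remain viable.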

Data set [3] has as its system Human immunodeficiency virus 1. Description: In vitro for inhibition of cytopathic effect of HIV-1 3B in MT-4 lymphocytes. In kind it is functional, organism-based. The essentials:
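MT-4 lymphocytes were infected with HIV-1 3B at an MOI of either 0.001 or 0.032 tissue culture infective dose per cell. EC50 is the concentration preventing 50% of viral cytopathic effect, from a single triplicate assay. No effect means no activity up to 100 μM or up to the cytotoxic concentration.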
For orientation: Damage to the host cells serves as the signal in cytopathic effect assays.

The target in data set [4] is Human immunodeficiency virus type 1 protease (Human immunodeficiency virus 1, UniProt Q72874). The data set can be described thus: Inhibition of purified recombinant HIV-1 protease in a fluorogenic assay. In outline: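 Purified recombinant HIV-1 protease, with cleavage of the fluorogenic substrate DABCYL-[…]-Pro-Ile-Val-Gln-EDANS as read-out. Value is the inhibitor concentration giving 50% inhibition of protease activity.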

SMILES strings stand for the structures. In brackets after ≈: the same amount, converted by molar mass. Where only a bound is given, the exact number is not on record here.

What is called CC50 is the concentration that lowers cell viability or growth by half. A higher CC50 goes with better tolerance by the cells. In general, EC50 refers to the concentration giving half of the maximal effect. Read a low EC50 as higher potency in that assay. As a reminder, the IC50 is the point on the concentration scale where inhibition reaches its midpoint. Take `CC(C)[C@H](NC(=O)OCc1ccccn1)C(=O)N[C@@H](Cc1ccccc1)[C@@H](O)[C@H](Cc1ccccc1)NC(=O)[C@H](NC(=O)OCc1ccccc1)C(C)C`: the solubility in data set [1] was 0.6 µg/mL (≈ 0.813 µM). Further, the CC50 in data set [2] was more than 100 µM. Further, a half-maximal response in data set [3] (EC50) required 2.2 µM. The 50% inhibitory concentration (IC50) in data set [4] was found to be 0.003 µM.
For `CC(C)[C@H](NC(=O)N(C)Cc1ccccn1)C(=O)N[C@@H](Cc1ccccc1)[C@H](O)[C@@H](O)[C@H](Cc1ccccc1)NC(=O)[C@H](NC(=O)N(C)Cc1cscn1)C(C)C` the same measures were 1 µg/mL (≈ 1.25 µM), more than 100 µM, 0.2 µM and less than 0.001 µM.
For `CC(C)[C@H](NC(=O)N(C)Cc1nccs1)C(=O)N[C@@H](Cc1ccccc1)[C@H](O)[C@H](O)[C@H](Cc1ccccc1)NC(=O)[C@H](NC(=O)N(C)Cc1nccs1)C(C)C` the same measures were 57 µg/mL (≈ 70.6 µM), more than 100 µM, 0.39 µM and less than 0.001 µM.
As for `CC(C)[C@H](NC(=O)c1ccc2ccccc2n1)C(=O)N[C@@H](Cc1ccccc1)C(O)[C@H](Cc1ccccc1)NC(=O)[C@H](NC(=O)c1ccc2ccccc2n1)C(C)C` (stereo partly drawn), the solubility in data set [1] was 0.23 µg/mL (≈ 0.295 µM). Besides, the CC50 in data set [2] was more than 100 µM. This compound also displayed an EC50 in data set [3] of 2.1 µM. Besides, the half-inhibitory concentration (IC50) in data set [4] stood at 0.0016 µM.
For `CC(C)[C@H](NC(=O)OCc1ccccn1)C(=O)N[C@@H](Cc1ccccc1)[C@@H](O)[C@H](O)[C@H](Cc1ccccc1)NC(=O)[C@H](NC(=O)OCc1ccccn1)C(C)C` the same measures were 2.4 µg/mL (≈ 3.12 µM), more than 100 µM, 0.06 µM and less than 0.001 µM.
For `CC(C)[C@H](NC(=O)OCc1cccnc1)C(=O)N[C@@H](Cc1ccccc1)[C@@H](O)[C@@H](O)[C@H](Cc1ccccc1)NC(=O)[C@H](NC(=O)OCc1cccnc1)C(C)C` the same measures were 31 µg/mL (≈ 40.3 µM), more than 100 µM, 0.44 µM and less than 0.001 µM.
For `CC(C)[C@H](NC(=O)N(C)Cc1nc2ccccc2[nH]1)C(=O)N[C@@H](Cc1ccccc1)[C@H](O)[C@H](O)[C@H](Cc1ccccc1)NC(=O)[C@H](NC(=O)N(C)Cc1nc2ccccc2[nH]1)C(C)C`, in that order: 18 µg/mL (≈ 20.6 µM), 31 µM, 1.9 µM and less than 0.001 µM.
Turning to `CC(C)[C@H](NC(=O)OCc1ccncc1)C(=O)N[C@@H](Cc1ccccc1)[C@H](O)[C@H](O)[C@H](Cc1ccccc1)NC(=O)[C@H](NC(=O)OCc1ccncc1)C(C)C`, the solubility in data set [1] is 0.62 µg/mL (≈ 0.806 µM). The CC50 in data set [2] is more than 100 µM. In data set [3], this compound returned an EC50 of 0.6 µM. Further, in data set [4], the concentration for half-maximal inhibition (IC50) worked out at 0.0023 µM.
Take `CC(C)[C@H](NC(=O)N(C)CCc1ccccn1)C(=O)N[C@@H](Cc1ccccc1)[C@H](O)[C@H](O)[C@H](Cc1ccccc1)NC(=O)[C@H](NC(=O)N(C)CCc1ccccn1)C(C)C`: the solubility in data set [1] is 86 µg/mL (≈ 104 µM). The CC50 in data set [2] was found to be 95 µM. The compound also came in with an EC50 in data set [3] of 12 µM. In addition, the IC50 in data set [4] came out at 0.031 µM.
Consider `CC(C)[C@H](NC(=O)N(C)CCc1ccccn1)C(=O)N[C@@H](Cc1ccccc1)[C@@H](O)[C@@H](O)[C@H](Cc1ccccc1)NC(=O)[C@H](NC(=O)N(C)CCc1ccccn1)C(C)C`, for which the solubility in data set [1] is 355 µg/mL (≈ 431 µM). In data set [2], this compound returned a CC50 of more than 100 µM. The compound further showed an EC50 in data set [3] of 13 µM. In addition, the IC50 in data set [4] was 0.022 µM.
Take `CC(C)[C@H](NC(=O)N(C)Cc1ccccn1)C(=O)N[C@@H](Cc1ccccc1)[C@H](O)[C@@H](O)[C@H](Cc1ccccc1)NC(=O)[C@H](NC(=O)N(C)Cc1cccnc1)C(C)C`: the solubility in data set [1] was 420 µg/mL (≈ 528 µM). This compound yielded a cytotoxic concentration (CC50) in data set [2] of more than 100 µM. This compound also gave an EC50 in data set [3] of 0.48 µM. Besides, in data set [4], the IC50 was less than 0.001 µM.
In the case of `CC(C)[C@H](NC(=O)OCc1cccnc1)C(=O)N[C@@H](Cc1ccccc1)[C@@H](O)[C@H](Cc1ccccc1)NC(=O)[C@H](NC(=O)OCc1ccccc1)C(C)C`, the solubility in data set [1] was 0.9 µg/mL (≈ 1.22 µM). Also, the 50% cytotoxic concentration (CC50) in data set [2] is more than 100 µM. In data set [3], this compound returned an EC50 of 2.8 µM. Further, in data set [4], the IC50 is 0.004 µM.
